Assay results from ChEMBL document CHEMBL5537160, “Design, Synthesis, Pharmacology, and In Silico Studies of (1S,2S,3S)-2-((S)-Amino(carboxy)methyl)-3-(carboxymethyl)cyclopropane-1-carboxylic Acid (LBG30300): A Picomolar Potency Subtype-Selective mGlu2 Receptor Agonist” (J Med Chem, 2024).
Calls of active or inactive are those of the source. The calls are words filed in the database; no cut-off is given here.

How the values were obtained:
[1] = target: Metabotropic glutamate receptor 1 (Rattus norvegicus) (UniProt P23385); test: Antagonist activity at rat mGlu1 transfected in HEK293 cells by IP-one HTRF assay; assay type: functional, cell-based
Outline: (§1)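 HEK293 cells transiently electroporated with rat receptor plasmid plus EAAC1 Glu transporter, plated 150 000 cells/well on polyornithine, serum-free Glutamax DMEM ≥2 h before assay. At 24 h, washed in Krebs buffer and stimulated 30 min with compound in 50 mM LiCl. IP1 read by HTRF, at least duplicates, EC50 from 2–5 experiments.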

[2] = target: Metabotropic glutamate receptor 2 (Rattus norvegicus) (UniProt P31421); test: Antagonist activity at rat mGlu2 transfected in HEK293 cells co-transfected with chimeric Gqi9 incubated for 30 mins by IP-one HTRF assay; assay type: functional, cell-based
[3] = target: Metabotropic glutamate receptor 3 (Rattus norvegicus) (UniProt P31422); test: Antagonist activity at rat mGlu3 transfected in HEK293 cells co-transfected with chimeric Gqi9 incubated for 30 mins by IP-one HTRF assay; assay type: functional, cell-based
[4] = target: Metabotropic glutamate receptor 4 (Rattus norvegicus) (UniProt P31423); test: Antagonist activity at rat mGlu4 transfected in HEK293 cells co-transfected with chimeric Gqi9 incubated for 30 mins by IP-one HTRF assay; assay type: functional, cell-based
Outline: (§2)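 Rat group II/III receptor co-electroporated into HEK293 with chimeric Gqi9 and EAAC1 transporter, serum-free medium ≥2 h pre-assay. At 24 h post-transfection, Krebs wash, then 30 min compound exposure with 50 mM LiCl. IP1 accumulation quantified by HTRF kit, at least duplicate runs, mean of 2–5 experiments.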

[5] = target: Metabotropic glutamate receptor 5 (Rattus norvegicus) (UniProt P31424); test: Antagonist activity at rat mGlu5 transfected in HEK293 cells by IP-one HTRF assay; assay type: functional, cell-based; outline: as §1
[6] = target: Metabotropic glutamate receptor 6 (Rattus norvegicus) (UniProt P35349); test: Antagonist activity at rat mGlu6 transfected in HEK293 cells co-transfected with chimeric Gqi9 incubated for 30 mins by IP-one HTRF assay; assay type: functional, cell-based; outline: as §2
[7] = target: Metabotropic glutamate receptor 7 (Rattus norvegicus) (UniProt P35400); test: Antagonist activity at rat mGlu7 transfected in HEK293 cells co-transfected with chimeric Gqi9 incubated for 30 mins by IP-one HTRF assay; assay type: functional, cell-based; outline: as §2
[8] = target: Metabotropic glutamate receptor 8 (Rattus norvegicus) (UniProt P70579); test: Antagonist activity at rat mGlu8 transfected in HEK293 cells co-transfected with chimeric Gqi9 incubated for 30 mins by IP-one HTRF assay; assay type: functional, cell-based; outline: as §2
[9] = target: T1, Metabotropic glutamate receptor 2 (Rattus norvegicus, UniProt P31421); test: Agonist activity at rat mGlu2 transfected in HEK293 cells co-transfected with chimeric Gqi9 incubated for 30 mins by IP-one HTRF assay; assay type: functional, cell-based; settings: read-out: EC50; outline: as §2
[10] = target: T2, Metabotropic glutamate receptor 3 (Rattus norvegicus, UniProt P31422); test: Agonist activity at rat mGlu3 transfected in HEK293 cells co-transfected with chimeric Gqi9 incubated for 30 mins by IP-one HTRF assay; assay type: functional, cell-based
[11] = target: T1, Metabotropic glutamate receptor 2; test: Agonist activity at rat mGlu2; assay type: functional
[12] = target: T2, Metabotropic glutamate receptor 3; test: Agonist activity at rat mGlu3; assay type: functional
[13] = target: Metabotropic glutamate receptor 1 (Rattus norvegicus, UniProt P23385); test: Agonist activity at rat mGlu1 transfected in HEK293 cells by IP-one HTRF assay; assay type: functional, cell-based; outline: as §1
[14] = target: Metabotropic glutamate receptor 5 (Rattus norvegicus, UniProt P31424); test: Agonist activity at rat mGlu5 transfected in HEK293 cells by IP-one HTRF assay; assay type: functional, cell-based; settings: read-out: EC50
Outline: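 HEK293 cells transiently electroporated with rat receptor plasmid plus the high-affinity Glu transporter EAAC1. Cells were grown in DMEM with 10% FBS and seeded on polyornithine-coated wells at 150 000 cells/well. Medium was switched to serum-free Glutamax DMEM ≥2 h before assay. At 24 h cells were washed in Krebs buffer and stimulated 30 min with agonist plus 50 mM LiCl. IP1 read by IP-One HTRF; ≥ duplicates.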

[15] = target: Metabotropic glutamate receptor 4 (Rattus norvegicus, UniProt P31423); test: Agonist activity at rat mGlu4 transfected in HEK293 cells co-transfected with chimeric Gqi9 incubated for 30 mins by IP-one HTRF assay; assay type: functional, cell-based; settings: read-out: EC50; outline: as §2
[16] = target: Metabotropic glutamate receptor 6 (Rattus norvegicus, UniProt P35349); test: Agonist activity at rat mGlu6 transfected in HEK293 cells co-transfected with chimeric Gqi9 incubated for 30 mins by IP-one HTRF assay; assay type: functional, cell-based; settings: read-out: EC50; outline: as §2
[17] = target: Metabotropic glutamate receptor 7 (Rattus norvegicus, UniProt P35400); test: Agonist activity at rat mGlu7 transfected in HEK293 cells co-transfected with chimeric Gqi9 incubated for 30 mins by IP-one HTRF assay; assay type: functional, cell-based; outline: as §2
[18] = target: Metabotropic glutamate receptor 8 (Rattus norvegicus, UniProt P70579); test: Agonist activity at rat mGlu8 transfected in HEK293 cells co-transfected with chimeric Gqi9 incubated for 30 mins by IP-one HTRF assay; assay type: functional, cell-based; settings: read-out: EC50; outline: as §2
[19] = target: T1, Metabotropic glutamate receptor 2; test: Agonist activity at SNAP tagged rat mGlu2 transfected HEK293 cells by TR-FRET assay; assay type: functional, cell-based; settings: read-out: EC50
[20] = target: T2, Metabotropic glutamate receptor 3; test: Agonist activity at SNAP tagged rat mGlu3 transfected HEK293 cells preincubated with antagonist LY-341495 followed by compound addition by TR-FRET assay; assay type: functional, cell-based

T2 sequence (P31422 whole entry): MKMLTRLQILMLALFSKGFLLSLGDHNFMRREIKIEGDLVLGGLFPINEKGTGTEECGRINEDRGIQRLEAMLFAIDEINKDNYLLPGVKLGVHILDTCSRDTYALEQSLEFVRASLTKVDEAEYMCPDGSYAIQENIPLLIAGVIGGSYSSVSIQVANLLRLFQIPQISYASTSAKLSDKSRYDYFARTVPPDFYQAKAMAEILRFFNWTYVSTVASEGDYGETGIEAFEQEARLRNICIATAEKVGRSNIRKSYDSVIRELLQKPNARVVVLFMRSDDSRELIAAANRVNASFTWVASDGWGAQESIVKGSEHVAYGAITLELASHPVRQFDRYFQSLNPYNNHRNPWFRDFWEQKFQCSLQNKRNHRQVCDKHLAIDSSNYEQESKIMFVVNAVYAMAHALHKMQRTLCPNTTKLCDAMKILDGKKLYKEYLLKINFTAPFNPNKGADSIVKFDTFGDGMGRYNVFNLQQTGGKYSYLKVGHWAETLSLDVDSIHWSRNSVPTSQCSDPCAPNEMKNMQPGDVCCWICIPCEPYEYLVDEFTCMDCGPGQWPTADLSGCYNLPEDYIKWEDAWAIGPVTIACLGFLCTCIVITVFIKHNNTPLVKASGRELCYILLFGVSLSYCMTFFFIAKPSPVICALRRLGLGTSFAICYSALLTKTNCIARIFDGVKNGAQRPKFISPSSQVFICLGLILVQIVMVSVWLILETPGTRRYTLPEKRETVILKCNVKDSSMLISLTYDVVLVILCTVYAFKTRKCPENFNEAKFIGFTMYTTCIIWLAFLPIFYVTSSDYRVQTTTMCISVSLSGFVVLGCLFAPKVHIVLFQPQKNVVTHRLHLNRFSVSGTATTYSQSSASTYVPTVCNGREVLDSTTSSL
T1 sequence (P31421 whole entry): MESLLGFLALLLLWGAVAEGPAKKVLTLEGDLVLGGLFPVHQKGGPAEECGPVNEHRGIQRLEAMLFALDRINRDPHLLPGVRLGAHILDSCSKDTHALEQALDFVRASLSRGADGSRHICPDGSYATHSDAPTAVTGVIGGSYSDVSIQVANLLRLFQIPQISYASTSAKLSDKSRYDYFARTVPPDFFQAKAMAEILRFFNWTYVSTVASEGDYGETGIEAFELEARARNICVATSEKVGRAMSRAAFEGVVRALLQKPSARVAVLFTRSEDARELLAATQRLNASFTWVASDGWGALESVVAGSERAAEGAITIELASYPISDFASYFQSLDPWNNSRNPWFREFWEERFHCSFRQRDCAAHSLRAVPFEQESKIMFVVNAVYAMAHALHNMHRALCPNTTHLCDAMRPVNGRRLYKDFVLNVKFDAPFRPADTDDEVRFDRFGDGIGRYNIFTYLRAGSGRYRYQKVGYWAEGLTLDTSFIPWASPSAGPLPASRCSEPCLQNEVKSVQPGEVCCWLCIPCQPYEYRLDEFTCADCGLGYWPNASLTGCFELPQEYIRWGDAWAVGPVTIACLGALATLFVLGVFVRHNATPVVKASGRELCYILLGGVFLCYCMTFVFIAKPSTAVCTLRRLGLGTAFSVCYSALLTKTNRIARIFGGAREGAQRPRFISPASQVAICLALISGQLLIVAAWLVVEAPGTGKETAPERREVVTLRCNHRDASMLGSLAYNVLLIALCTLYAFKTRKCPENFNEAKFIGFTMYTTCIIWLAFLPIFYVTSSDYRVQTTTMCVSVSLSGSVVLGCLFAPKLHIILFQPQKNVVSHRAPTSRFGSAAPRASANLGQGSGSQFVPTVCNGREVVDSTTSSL
Sequence of Metabotropic glutamate receptor 3 (Rattus norvegicus) (P31422 23-879 limits assumed): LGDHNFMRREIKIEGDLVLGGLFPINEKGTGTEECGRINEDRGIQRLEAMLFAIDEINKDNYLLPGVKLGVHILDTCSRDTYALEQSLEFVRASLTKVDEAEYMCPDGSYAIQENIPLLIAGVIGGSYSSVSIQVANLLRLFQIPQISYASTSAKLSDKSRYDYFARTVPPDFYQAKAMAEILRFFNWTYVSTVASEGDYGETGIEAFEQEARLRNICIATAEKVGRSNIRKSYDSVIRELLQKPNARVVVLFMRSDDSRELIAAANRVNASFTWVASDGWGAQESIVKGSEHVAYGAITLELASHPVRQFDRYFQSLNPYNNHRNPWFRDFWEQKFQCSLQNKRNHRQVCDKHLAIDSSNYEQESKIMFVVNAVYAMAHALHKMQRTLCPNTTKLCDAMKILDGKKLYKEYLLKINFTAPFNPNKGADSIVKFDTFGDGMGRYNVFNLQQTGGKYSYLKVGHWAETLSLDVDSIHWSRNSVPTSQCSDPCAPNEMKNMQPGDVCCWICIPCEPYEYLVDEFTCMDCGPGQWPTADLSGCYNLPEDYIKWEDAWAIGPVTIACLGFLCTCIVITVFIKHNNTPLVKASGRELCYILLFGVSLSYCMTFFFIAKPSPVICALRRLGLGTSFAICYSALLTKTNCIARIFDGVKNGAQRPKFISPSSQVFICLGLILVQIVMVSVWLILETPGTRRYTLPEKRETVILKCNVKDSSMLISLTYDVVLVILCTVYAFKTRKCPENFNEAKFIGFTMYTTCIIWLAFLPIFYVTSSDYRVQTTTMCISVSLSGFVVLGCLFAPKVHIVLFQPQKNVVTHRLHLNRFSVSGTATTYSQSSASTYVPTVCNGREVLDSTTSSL
Sequence of Metabotropic glutamate receptor 5 (Rattus norvegicus) (P31424 21-1203 limits assumed): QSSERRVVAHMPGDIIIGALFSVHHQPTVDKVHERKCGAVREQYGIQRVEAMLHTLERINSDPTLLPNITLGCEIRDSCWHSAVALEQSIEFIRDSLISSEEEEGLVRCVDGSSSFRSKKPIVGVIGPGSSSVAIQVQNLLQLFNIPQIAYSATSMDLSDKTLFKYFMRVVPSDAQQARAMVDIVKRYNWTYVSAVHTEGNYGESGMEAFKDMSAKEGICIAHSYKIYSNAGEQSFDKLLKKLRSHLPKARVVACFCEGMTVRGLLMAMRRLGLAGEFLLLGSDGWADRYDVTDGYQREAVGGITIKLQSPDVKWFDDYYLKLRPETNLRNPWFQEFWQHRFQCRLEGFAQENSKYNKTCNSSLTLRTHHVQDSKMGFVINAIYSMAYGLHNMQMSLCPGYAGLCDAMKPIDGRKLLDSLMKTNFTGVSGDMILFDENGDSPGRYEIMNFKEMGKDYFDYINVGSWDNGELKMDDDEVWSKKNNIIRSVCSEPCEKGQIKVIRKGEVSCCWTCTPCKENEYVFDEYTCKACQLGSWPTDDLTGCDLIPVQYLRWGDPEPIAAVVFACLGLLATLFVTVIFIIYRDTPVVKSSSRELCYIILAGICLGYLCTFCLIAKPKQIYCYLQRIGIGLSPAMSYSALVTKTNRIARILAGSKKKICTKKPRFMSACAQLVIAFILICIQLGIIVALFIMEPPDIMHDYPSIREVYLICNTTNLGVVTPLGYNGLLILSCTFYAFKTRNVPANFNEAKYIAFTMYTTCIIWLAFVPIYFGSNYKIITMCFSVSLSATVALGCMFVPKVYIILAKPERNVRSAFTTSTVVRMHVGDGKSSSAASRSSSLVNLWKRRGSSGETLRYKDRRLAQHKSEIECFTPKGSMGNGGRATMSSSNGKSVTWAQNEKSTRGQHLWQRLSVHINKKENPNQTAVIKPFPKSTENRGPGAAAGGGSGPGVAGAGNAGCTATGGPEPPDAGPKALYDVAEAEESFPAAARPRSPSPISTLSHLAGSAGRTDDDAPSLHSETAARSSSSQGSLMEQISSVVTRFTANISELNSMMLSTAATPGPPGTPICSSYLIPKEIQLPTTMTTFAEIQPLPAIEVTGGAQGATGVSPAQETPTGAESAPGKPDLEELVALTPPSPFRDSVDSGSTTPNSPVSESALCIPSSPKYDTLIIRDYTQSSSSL
Sequence of Metabotropic glutamate receptor 8 (Rattus norvegicus) (P70579 whole entry): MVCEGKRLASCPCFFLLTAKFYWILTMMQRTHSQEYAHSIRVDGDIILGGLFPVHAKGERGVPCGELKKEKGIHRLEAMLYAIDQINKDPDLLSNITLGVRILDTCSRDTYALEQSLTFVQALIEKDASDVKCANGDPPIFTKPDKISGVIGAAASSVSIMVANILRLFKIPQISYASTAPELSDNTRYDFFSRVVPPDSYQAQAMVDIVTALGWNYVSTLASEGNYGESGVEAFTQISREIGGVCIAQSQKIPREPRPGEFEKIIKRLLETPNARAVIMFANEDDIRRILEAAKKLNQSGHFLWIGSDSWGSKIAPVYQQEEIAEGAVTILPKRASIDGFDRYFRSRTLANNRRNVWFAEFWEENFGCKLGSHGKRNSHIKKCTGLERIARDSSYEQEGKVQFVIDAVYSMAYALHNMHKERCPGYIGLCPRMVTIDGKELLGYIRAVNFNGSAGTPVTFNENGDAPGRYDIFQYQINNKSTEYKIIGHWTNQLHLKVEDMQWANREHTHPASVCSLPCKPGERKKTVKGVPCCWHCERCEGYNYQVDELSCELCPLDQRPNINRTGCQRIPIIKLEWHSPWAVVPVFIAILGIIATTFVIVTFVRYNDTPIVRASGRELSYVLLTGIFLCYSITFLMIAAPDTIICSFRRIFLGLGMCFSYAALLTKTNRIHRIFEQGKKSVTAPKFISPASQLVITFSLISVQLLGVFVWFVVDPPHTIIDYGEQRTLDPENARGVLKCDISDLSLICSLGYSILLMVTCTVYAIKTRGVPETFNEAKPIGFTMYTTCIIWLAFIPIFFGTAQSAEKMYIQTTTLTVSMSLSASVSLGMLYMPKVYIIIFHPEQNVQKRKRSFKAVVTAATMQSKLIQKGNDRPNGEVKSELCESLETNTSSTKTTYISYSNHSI
Sequence of Metabotropic glutamate receptor 8 (P70579 whole entry): as above

| Activity [1] | Activity [2] | Activity [3] | Activity [4] | Activity [5] | Activity [6] | Activity [7] | Activity [8] | EC50 [9] [µM] | EC50 [10] [µM] | EC50 [11] [µM] | EC50 [12] [µM] | EC50 [13] [µM] | EC50 [14] [µM] | EC50 [15] [µM] | EC50 [16] [µM] | EC50 [17] [µM] | EC50 [18] [µM] | Compound | EC50 [19] [µM] | EC50 [20] [µM] |
| --- | --- | --- | --- | --- | --- | --- | --- | --- | --- | --- | --- | --- | --- | --- | --- | --- | --- | --- | --- | --- |
| inactive | inactive | inactive | inactive | inactive | inactive | inactive | inactive | 0.001 | 0.01 | – | – | – | – | – | – | – | – | N[C@@]1(C(=O)O)CO[C@H]2[C@H](C(=O)O)[C@H]21 [LY-379268] | – | – |
| – | – | – | – | – | – | – | – | – | – | 0.004 | 0.007 | – | – | – | – | – | – | N[C@H](C(=O)O)[C@H]1[C@@H](CO)[C@@H]1C(=O)O | – | – |
| inactive | inactive | inactive | inactive | inactive | inactive | inactive | inactive | – | 1.88 | – | – | 5.5 | 12 | > 30 | 2.5 | > 30 | > 30 | C[C@@]1(C(=O)O)C[C@H]1[C@H](N)C(=O)O | – | – |
| – | – | – | – | – | – | – | – | – | – | – | – | – | – | – | – | – | – | COc1cccc(C(=O)N[C@H]2C[C@@](N)(C(=O)O)[C@@H]3[C@@H](C(=O)O)[C@@H]32)c1 | 2.82 | 0.032 |
